Reference: ChEMBL document CHEMBL4376814, “Novel cyclin-dependent kinase 9 (CDK9) inhibitor with suppression of cancer stemness activity against non-small-cell lung cancer” (Eur J Med Chem, 2019)
Activity calls are given as the source filed them. No cut-off for these calls is given here.

What was measured:
NCI-H1299 [1] = assay: Antiproliferative activity against human H1299 cells assessed as inhibition of cell viability at 10 uM after 72 hrs by CCK-8 assay relative to control; format: functional; settings: NCI-H1299, 72 h
How it was run: (§1)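 Single-concentration viability screen using CCK-8. Cells were seeded at 3000/well and treated for 72 h. A450 read after 1-4 h with reagent. Percent inhibition calculated against untreated control and blank wells as (Ac−As)/(Ac−Ab)×100%.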

[2] = biological target: T1, CDK4/Cyclin D3 (Homo sapiens) (UniProt P11802+P30281); assay: Inhibition of recombinant full-length human CDK4/cyclinD3 at 1 uM using Rb fragment as substrate measured after 40 mins in presence of [gamma33P]ATP by scintillation counting method relative to control; format: protein-complex assay
How it was run: (§2)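 Percent inhibition of kinase activity at a single compound concentration, measured by the outsourced Eurofins KinaseProfiler panel. Values are the mean of two independent experiments.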

[3] = biological target: T2, CDK6/cyclin D3 (Homo sapiens) (UniProt P30281+Q00534); assay: Inhibition of recombinant full-length human CDK6/cyclinD3 at 1 uM using histone H1 as substrate measured after 40 mins in presence of [gamma33P]ATP by scintillation counting method relative to control; format: protein-complex assay; how it was run: as §2
[4] = biological target: T3, CDK9/cyclin T1 (Homo sapiens) (UniProt O60563+P50750); assay: Inhibition of recombinant full-length human CDK9/cyclinT1 at 1 uM using KTFCGTPEYLAPEVRREPRILSEEEQEMFRDFDYIADWC peptide as substrate measured after 40 mins in presence of [gamma33P]ATP by scintillation counting method relative to control; format: protein-complex assay; how it was run: as §2
A549 [5] = assay: Antiproliferative activity against human A549 cells assessed as inhibition of cell viability at 1 uM after 72 hrs by CCK-8 assay relative to control; format: functional; settings: A549, 72 h; how it was run: as §1
[6] = biological target: T1, CDK4/Cyclin D3 (Homo sapiens); assay: Inhibition of recombinant full-length human CDK4/cyclinD3 at 500 nM using Rb fragment as substrate measured after 40 mins in presence of [gamma33P]ATP by scintillation counting method relative to control; format: protein-complex assay; how it was run: as §2
[7] = biological target: T2, CDK6/cyclin D3 (Homo sapiens); assay: Inhibition of recombinant full-length human CDK6/cyclinD3 at 500 nM using histone H1 as substrate measured after 40 mins in presence of [gamma33P]ATP by scintillation counting method relative to control; format: protein-complex assay; how it was run: as §2
A549 [8] = assay: Antiproliferative activity against human A549 cells assessed as inhibition of cell viability at 10 uM after 72 hrs by CCK-8 assay relative to control; format: functional; settings: A549, 72 h; how it was run: as §1
[9] = biological target: T3, CDK9/cyclin T1 (Homo sapiens); assay: Inhibition of recombinant full-length human CDK9/cyclinT1 at 500 nM using KTFCGTPEYLAPEVRREPRILSEEEQEMFRDFDYIADWC peptide as substrate measured after 40 mins in presence of [gamma33P]ATP by scintillation counting method relative to control; format: protein-complex assay; how it was run: as §2
NCI-H1299 [10] = assay: Antiproliferative activity against human H1299 cells assessed as inhibition of cell viability at 1 uM after 72 hrs by CCK-8 assay relative to control; format: functional; settings: NCI-H1299, 72 h; how it was run: as §1

SMILES | inhibition [2] [%] | inhibition [3] | inhibition [4] [%] | inhibition [6] [%] | inhibition [7] [%] | inhibition [9] [%] | inhibition at 10 µM (NCI-H1299 [1]) [%] | inhibition at 1 µM (A549 [5]) [%] | inhibition at 10 µM (A549 [8]) [%] | inhibition at 1 µM (NCI-H1299 [10]) [%]
CN(C)C(=O)c1cc2cnc(Nc3ccc(N=C=S)cc3)nc2n1C1CCCC1 | 94 | 72% | 96 | 89 | 43 | 93 | 83.7 | 44.4 | 97.9 | 46.9
CN(C)C(=O)c1cc2cnc(NNC(=O)CCCCCCCN=C=S)nc2n1C1CCCC1 | 14 | inactive | 17 | – | – | – | – | – | – | –
CN(C)C(=O)c1cc2cnc(Nc3ccc(C(=O)NCCCN=C=S)cn3)nc2n1C1CCCC1 | 95 | 89% | 84 | 92 | 54 | 40 | – | – | – | –
CN(C)C(=O)c1cc2cnc(Nc3ccc(NC(=O)CCCCCCCN=C=S)cc3C(F)(F)F)nc2n1C1CCCC1 | 63 | 1% | 72 | – | – | 79 | – | – | – | –
CN(C)C(=O)c1cc2cnc(Nc3ccc(NC(=O)CCCCCCCN=C=S)c(F)c3)nc2n1C1CCCC1 | 86 | 69% | 87 | 75 | 51 | 76 | – | – | – | –

Continued, in another order:

inhibition [2] [%] | inhibition [3] | inhibition [4] [%] | inhibition [6] [%] | inhibition [7] [%] | inhibition [9] [%] | SMILES | inhibition at 10 µM (NCI-H1299 [1]) [%] | inhibition at 1 µM (A549 [5]) [%] | inhibition at 10 µM (A549 [8]) [%] | inhibition at 1 µM (NCI-H1299 [10]) [%]
97 | 93% | 97 | 100 | 71 | 99 | CN(C)C(=O)c1cc2cnc(Nc3ccc(NC(=O)CCCCN=C=S)cc3)nc2n1C1CCCC1 | 82.5 | 38.2 | 102 | 58.6
91 | 89% | 98 | 85 | 51 | 95 | CN(C)C(=O)c1cc2cnc(Nc3ccc(S(=O)(=O)NCCCCCN=C=S)cc3)nc2n1C1CCCC1 | 83.4 | 56.6 | 102 | 52.1
94 | 87% | 87 | 94 | 55 | 37 | CN(C)C(=O)c1cc2cnc(Nc3ccc(C(=O)NCCCCCN=C=S)cn3)nc2n1C1CCCC1 | – | – | – | –
95 | 88% | 85 | 91 | 53 | 41 | CN(C)C(=O)c1cc2cnc(Nc3ccc(C(=O)NCCCCN=C=S)cn3)nc2n1C1CCCC1 | – | – | – | –
90 | 92% | 98 | 91 | 64 | 99 | CN(C)C(=O)c1cc2cnc(Nc3ccc(S(=O)(=O)NCCCCN=C=S)cc3)nc2n1C1CCCC1 | 72.7 | 39.4 | 101 | 29.9
98 | 92% | 96 | 101 | 63 | 67 | CN(C)C(=O)c1cc2cnc(Nc3ccc(C(=O)NCCCCCCN=C=S)cc3)nc2n1C1CCCC1 | 85 | 35.8 | 100 | 49.4
84 | 64% | 73 | 91 | 46 | 18 | CN(C)C(=O)c1cc2cnc(Nc3ccc(C(=O)NCCCCCCCN=C=S)cn3)nc2n1C1CCCC1 | – | – | – | –
93 | 81% | 95 | 89 | 63 | 90 | CN(C)C(=O)c1cc2cnc(Nc3ccc(CNC(=O)CCCCCCCN=C=S)cc3)nc2n1C1CCCC1 | 91.7 | 17.8 | 98.9 | 53.8
